Results from PMC10601058 (ACS Omega, 2023).

Assays:
[1] = tested on: nitric oxide (NO) production in RAW 264.7 stimulated by LPS; assay: Nitric oxide inhibition in RAW 264.7 induced by LPS; format: cell-based; details: Mus musculus, RAW264.7, 24 h, read-out: no. inhibition %
Outline: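 Mouse RAW 264.7 cells at 1 × 10^6 cells/mL were treated with test compound at 10 μM or L-NAME at 250 μM. After 1 h, 1 μg/mL LPS was added for 24 h. Supernatant nitrite was measured with Griess reagent at 540 nm against a standard curve run alongside the samples.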

[2] = tested on: pin-1; details: read-out: IC50 (pin-1); cited from earlier work
[3] = MTT cytotoxicity assay on HepG2; format: cell-based; details: human, HepG2 cells
Outline: (§1)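 Cells were maintained in DMEM with 10% FBS and 1% pen-strep at 37 °C, 5% CO2, to 80% confluence. They were seeded in 96-well plates and exposed to test compound at 25 μM for 24 h. Viability was determined by MTT and given as % viability, mean ± SD of two independent experiments.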

[4] = MTT cytotoxicity assay on RAW 264.7; format: cell-based; details: mouse, RAW 264.7 cells
Outline: as §1

[5] = tested on: HepG2; details: dose of 100 μM; cited from earlier work

## COC(=O)[C@@H](N)CCCNC(N)=N[N+](=O)[O-] [L-NAME, L-NG-nitro arginine methyl ester]
[1]
  inhibition at 250 µM: 84.76 ± 0.4%

## CC(=O)O[C@@H]1CC[C@@]2(C)[C@@H](CC[C@]3(C)[C@@H]2C(=O)C=C2[C@@H]4[C@@H](C)[C@H](C)CC[C@]4(C)CC[C@]23C)[C@@]1(C)C(=O)O [compound 1, 3-acetyl-11-keto-β-boswellic acid]
[1]
  inhibition at 10 µM: 74 ± 0.1%
[2]
  IC50: 50 µM
[3]
  viability at 24 h, 25 µM: 86 ± 2.6%
[4]
  viability at 24 h, 25 µM: 92 ± 1.2%

## Cc1ccc(C(C)C)c(O)c1 [thymol]
[5]
  effect on APAP hepatotoxicity in HepG2: ameliorated APAP hepatotoxicity
